How the values were obtained:
[1] = target: T1, GABA-A receptor; alpha-2/beta-3/gamma-2 (Homo sapiens, UniProt P18507+P28472+P47869); experiment: Binding affinity towards human gamma-aminobutyric-acid A receptor alpha-2-beta-3-gamma-2 using [3H]Ro-151788 expressed in L(tk-) cells; type: cell-based
T1 sequence (P18507 whole entry): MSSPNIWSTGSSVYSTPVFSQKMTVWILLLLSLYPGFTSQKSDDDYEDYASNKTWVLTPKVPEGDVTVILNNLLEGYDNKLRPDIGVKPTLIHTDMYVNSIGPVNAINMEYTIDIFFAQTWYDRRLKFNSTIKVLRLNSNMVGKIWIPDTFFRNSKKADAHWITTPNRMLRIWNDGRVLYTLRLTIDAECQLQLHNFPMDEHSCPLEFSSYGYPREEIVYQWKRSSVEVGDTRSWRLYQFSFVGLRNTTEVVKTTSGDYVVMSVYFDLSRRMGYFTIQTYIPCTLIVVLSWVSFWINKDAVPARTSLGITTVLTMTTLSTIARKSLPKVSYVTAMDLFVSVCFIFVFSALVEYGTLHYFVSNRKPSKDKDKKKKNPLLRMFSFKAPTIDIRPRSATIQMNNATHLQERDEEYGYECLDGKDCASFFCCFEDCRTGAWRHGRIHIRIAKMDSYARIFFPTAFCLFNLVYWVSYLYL
T1 sequence (P28472 whole entry): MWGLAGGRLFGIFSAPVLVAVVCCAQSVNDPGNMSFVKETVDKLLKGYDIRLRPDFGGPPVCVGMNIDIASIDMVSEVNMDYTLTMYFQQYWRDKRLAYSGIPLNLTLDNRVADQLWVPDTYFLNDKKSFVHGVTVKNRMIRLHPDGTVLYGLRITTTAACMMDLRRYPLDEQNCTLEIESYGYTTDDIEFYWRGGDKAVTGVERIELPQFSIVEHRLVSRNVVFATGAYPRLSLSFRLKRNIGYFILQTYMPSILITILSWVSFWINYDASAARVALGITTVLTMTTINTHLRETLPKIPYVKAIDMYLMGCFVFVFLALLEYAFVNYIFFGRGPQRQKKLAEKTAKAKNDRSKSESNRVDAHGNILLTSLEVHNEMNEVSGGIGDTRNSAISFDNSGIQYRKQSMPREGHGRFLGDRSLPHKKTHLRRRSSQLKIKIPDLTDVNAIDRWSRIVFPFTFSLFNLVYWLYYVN
T1 sequence (P47869 whole entry): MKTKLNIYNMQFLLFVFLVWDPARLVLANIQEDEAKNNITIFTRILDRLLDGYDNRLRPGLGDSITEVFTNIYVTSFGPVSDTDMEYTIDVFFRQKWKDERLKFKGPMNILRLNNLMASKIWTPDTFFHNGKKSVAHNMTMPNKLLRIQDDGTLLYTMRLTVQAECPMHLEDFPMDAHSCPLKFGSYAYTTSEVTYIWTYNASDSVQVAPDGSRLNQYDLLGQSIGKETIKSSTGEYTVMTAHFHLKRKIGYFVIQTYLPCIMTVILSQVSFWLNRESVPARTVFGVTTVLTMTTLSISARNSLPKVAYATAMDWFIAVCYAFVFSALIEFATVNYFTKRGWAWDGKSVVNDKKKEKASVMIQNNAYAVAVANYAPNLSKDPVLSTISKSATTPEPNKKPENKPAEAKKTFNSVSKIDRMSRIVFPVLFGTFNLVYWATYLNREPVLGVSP

[2] = target: T2, GABA-A receptor; alpha-3/beta-3/gamma-2 (Homo sapiens, UniProt P18507+P28472+P34903); experiment: Binding affinity towards human gamma-aminobutyric-acid A receptor alpha-3-beta-3-gamma-2 using [3H]Ro-151788 expressed in L(tk-) cells; type: cell-based
T2 sequence (P18507 whole entry): T1 sequence (P18507 whole entry)
T2 sequence (P28472 whole entry): T1 sequence (P28472 whole entry)
T2 sequence (P34903 whole entry): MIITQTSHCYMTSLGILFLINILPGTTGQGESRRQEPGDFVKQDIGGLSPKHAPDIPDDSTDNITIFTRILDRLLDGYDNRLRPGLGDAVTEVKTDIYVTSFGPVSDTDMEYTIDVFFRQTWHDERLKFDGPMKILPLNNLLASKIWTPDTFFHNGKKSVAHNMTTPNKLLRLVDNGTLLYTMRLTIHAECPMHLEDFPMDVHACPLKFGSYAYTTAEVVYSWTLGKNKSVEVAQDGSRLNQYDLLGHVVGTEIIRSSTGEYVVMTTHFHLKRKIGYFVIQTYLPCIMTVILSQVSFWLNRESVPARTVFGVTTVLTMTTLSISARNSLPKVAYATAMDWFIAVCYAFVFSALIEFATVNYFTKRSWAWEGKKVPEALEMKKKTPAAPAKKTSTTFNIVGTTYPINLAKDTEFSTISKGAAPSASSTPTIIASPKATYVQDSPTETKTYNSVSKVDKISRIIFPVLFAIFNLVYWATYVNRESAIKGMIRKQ

[3] = target: T3, GABA-A receptor; alpha-5/beta-3/gamma-2 (Homo sapiens, UniProt P18507+P28472+P31644); experiment: Binding affinity towards human alpha-5-beta-3-gamma-2 GABA-A receptor using [3H]Ro-151788 expressed in L(tk-) cells; type: cell-based
T3 sequence (P18507 whole entry): T1 sequence (P18507 whole entry)
T3 sequence (P28472 whole entry): T1 sequence (P28472 whole entry)
T3 sequence (P31644 whole entry): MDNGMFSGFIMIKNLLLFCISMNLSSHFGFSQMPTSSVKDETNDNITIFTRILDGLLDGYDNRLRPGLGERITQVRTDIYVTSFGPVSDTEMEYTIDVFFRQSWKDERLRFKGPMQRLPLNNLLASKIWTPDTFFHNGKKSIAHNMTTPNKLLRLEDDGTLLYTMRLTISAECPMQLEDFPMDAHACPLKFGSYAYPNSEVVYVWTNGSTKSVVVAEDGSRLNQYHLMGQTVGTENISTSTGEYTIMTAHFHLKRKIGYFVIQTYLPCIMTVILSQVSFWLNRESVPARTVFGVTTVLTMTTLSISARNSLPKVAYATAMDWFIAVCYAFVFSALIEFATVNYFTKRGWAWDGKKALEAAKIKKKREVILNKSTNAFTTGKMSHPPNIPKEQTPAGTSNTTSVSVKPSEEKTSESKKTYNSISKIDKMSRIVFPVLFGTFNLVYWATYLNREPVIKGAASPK

[4] = target: GABA-A receptor; alpha-5/beta-3/gamma-2 (Homo sapiens) (UniProt P18507+P28472+P31644); experiment: Percent change in electrophysiological response in Xenopus oocytes expressing Alpha-5-beta-3-gamma-2 GABA-A receptor; type: functional, cell-based; conditions: Oocyte
In short: (§1)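 Two-electrode voltage clamp on Xenopus oocytes injected with human GABA-A subunit cDNAs, 24-72 h expression, perfused with modified Barth's medium at pH 7.5, clamped between -40 and -70 mV. The GABA EC20 was titrated against a 3 mM GABA maximum. […] Result is % change of control current, mean ± SE of ≥4 oocytes.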

[5] = target: T4, GABA-A receptor; alpha-1/beta-3/gamma-2 (Homo sapiens, UniProt P14867+P18507+P28472); experiment: Binding affinity towards human alpha-1-beta-3-gamma-2 GABA-A receptor using [3H]Ro-151788 expressed in L(tk-) cells; type: cell-based
T4 sequence (P14867 whole entry): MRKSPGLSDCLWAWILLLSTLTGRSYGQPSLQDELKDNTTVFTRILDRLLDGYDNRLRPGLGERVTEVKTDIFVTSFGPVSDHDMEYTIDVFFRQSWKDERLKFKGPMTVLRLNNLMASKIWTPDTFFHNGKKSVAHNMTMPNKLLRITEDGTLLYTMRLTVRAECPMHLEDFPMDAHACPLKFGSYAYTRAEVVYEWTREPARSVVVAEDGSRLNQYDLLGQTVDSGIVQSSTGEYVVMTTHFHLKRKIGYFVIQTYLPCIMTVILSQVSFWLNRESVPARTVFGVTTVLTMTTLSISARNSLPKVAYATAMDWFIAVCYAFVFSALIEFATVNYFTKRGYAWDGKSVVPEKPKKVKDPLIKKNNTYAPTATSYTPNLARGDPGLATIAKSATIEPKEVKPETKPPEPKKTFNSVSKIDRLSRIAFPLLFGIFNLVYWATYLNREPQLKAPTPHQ
T4 sequence (P18507 whole entry): T1 sequence (P18507 whole entry)
T4 sequence (P28472 whole entry): T1 sequence (P28472 whole entry)

[6] = target: GABA-A receptor; alpha-3/beta-3/gamma-2 (Homo sapiens) (UniProt P18507+P28472+P34903); experiment: Percent change in electrophysiological response in Xenopus oocytes expressing Alpha3-beta3-gamma2 GABA-A receptor; type: functional, cell-based; conditions: Oocyte; in short: as §1
[7] = target: GABA-A receptor; alpha-1/beta-3/gamma-2 (Homo sapiens) (UniProt P14867+P18507+P28472); experiment: Percent change in electrophysiological response in Xenopus oocytes expressing Alpha1-beta3-gamma2 GABA-A receptor; type: functional, cell-based; conditions: Oocyte; in short: as §1
[8] = target: GABA-A receptor; alpha-2/beta-3/gamma-2 (Homo sapiens) (UniProt P18507+P28472+P47869); experiment: Percent change in electrophysiological response in Xenopus oocytes expressing Alpha2-beta3-gamma2 GABA-A receptor; type: functional, cell-based; conditions: Oocyte; in short: as §1

Row | Structure (SMILES) | Ki [1] [nM] | Ki [2] [nM] | Ki [3] [nM] | Efficacy [4] [%] | Ki [5] [nM] | Efficacy [6] [%] | Efficacy [7] [%] | Efficacy [8] [%]
1 | Cc1cc(-c2nnc3c4c(c(OCc5ccccn5)nn23)C2CCC4C2)no1 (configuration not stated) | 19.7 | 17.6 | 5.5 | -13 | 57.7 | 0.6 | – | –
2 | Cc1noc(-c2nnc3c4c(c(OCc5ncc[nH]5)nn23)C2CCC4CC2)n1 | 35.9 | 19.4 | 3.8 | -26 | 159 | – | – | –
3 | Cc1cccc(COc2nn3c(-c4nc(C(C)C)no4)nnc3c3c2C2CCC3CC2)n1 | 68.4 | 83.9 | 6.5 | – | > 1000 | – | – | –
4 | Cc1nc(-c2nnc3c4c(c(OCc5cccc[n+]5[O-])nn23)C2CCC4CC2)[o+][n-]1 | 15.4 | 14.7 | 3.9 | – | 74.3 | – | – | –
5 | Cc1cccc(COc2nn3c(-c4nc(-c5ccccc5)no4)nnc3c3c2C2CCC3CC2)n1 | 203 | 227 | 19.2 | – | > 1000 | – | – | –
6 | Cc1cccc(COc2nn3c(-c4coc(C)n4)nnc3c3c2C2CCC3CC2)n1 | 57 | 46 | 6.8 | – | 280 | – | – | –
7 | Cc1cccc(COc2nn3c(-c4ccccn4)nnc3c3c2C2CCC3CC2)n1 | 227 | 104 | 15.3 | – | 518 | – | – | –
8 | Cc1noc(-c2nnc3c4c(c(OCc5cccnc5)nn23)C2CCC4CC2)n1 | 5.7 | 4.2 | 0.93 | – | 26.8 | – | – | –
9 | Cc1ccc(-c2nc3ccc(C)cn3c2CC(=O)N(C)C)cc1 [ZOLPIDEM] | 255 | 609 | > 10000 | – | – | 142 | 133 | 187
10 | Cc1cccc(COc2nn3c(-c4ncnn4C)nnc3c3c2C2CCC3CC2)n1 | > 1000 | > 1000 | 253 | – | > 1000 | – | – | –
11 | Cc1cccc(COc2nn3c(-c4nc(-c5ccncc5)no4)nnc3c3c2C2CCC3CC2)n1 | 209 | 26.4 | 2.1 | – | > 1000 | – | – | –
12 | Cc1cccc(COc2nn3c(-c4ccoc4)nnc3c3c2C2CCC3CC2)n1 | – | – | – | -24 | – | -4 | 27 | -5
13 | Cc1cccc(COc2nn3c(-c4nc(-c5cccnc5)no4)nnc3c3c2C2CCC3CC2)n1 | 166 | 69.6 | 3.3 | – | > 1000 | – | – | –
14 | Cc1noc(-c2nnc3c4c(c(OCc5ccccc5C#N)nn23)C2CCC4CC2)n1 | 2.9 | 1.7 | 0.44 | -45 | 17.5 | – | – | –
15 | Cc1cccc(COc2nn3c(-c4ncn(C)n4)nnc3c3c2C2CCC3CC2)n1 | > 1000 | > 1000 | 214 | – | > 1000 | – | – | –
16 | Cc1cccc(COc2nn3c(-c4csc(C)n4)nnc3c3c2C2CCC3CC2)n1 | > 1000 | > 1000 | 58 | – | > 1000 | – | – | –
17 | Cc1noc(-c2nnc3c4c(c(OCc5ccccn5)nn23)C2CCC4CC2)n1 | 8.5 | 3.9 | 0.77 | -38 | 28.2 | – | – | –
18 | Cc1cccc(COc2nn3c(-c4cc(C)on4)nnc3c3ccccc23)n1 | – | – | – | -15 | – | 3 | 15 | 12
19 | Cc1noc(-c2nnc3c4c(c(OCc5ccc(C)c(C)n5)nn23)C2CCC4CC2)n1 | 9.8 | 8.6 | 0.39 | -25 | 48.6 | -21 | 1 | –
20 | Cc1cccc(COc2nn3c(-c4ccco4)nnc3c3c2C2CCC3CC2)n1 | 275 | 116 | 13 | – | 1000 | – | – | –
21 | Cc1cccc(COc2nn3c(-c4cccs4)nnc3c3c2C2CCC3CC2)n1 | 66 | 22 | 4 | – | 115 | – | – | –
22 | Cc1cccc(COc2nn3c(-c4cc(C)on4)nnc3c3c2C2CCC3C2)n1 (configuration not stated) | 38.4 | 33.5 | 8.9 | -24 | 147 | 11 | – | –
23 | CCc1noc(-c2nnc3c4c(c(OCc5cccc(C)n5)nn23)C2CCC4CC2)n1 | 34 | 21 | 3.5 | – | 171 | – | – | –
24 | Cc1cccc(COc2nn3c(-c4ccsc4)nnc3c3c2C2CCC3CC2)n1 | – | – | – | 7 | – | – | – | –
25 | Cc1cc(-c2nnc3c4c(c(OCc5ccccn5)nn23)CCCC4)no1 | 3.5 | 1.6 | – | -23 | 4.2 | -15 | 0.4 | -6

— ChEMBL document CHEMBL1148356, “Synthesis and biological evaluation of 3-heterocyclyl-7,8,9,10-tetrahydro-(7,10-ethano)-1,2,4-triazolo[3,4-a]phthalazines and analogues as subtype-selective inverse agonists for the GABA(A)alpha5 benzodiazepine binding site” (J Med Chem, 2004)
